Screening data as filed in PubChem BioAssay.
RGS4 pot: potentiators or activators of RGS4. B-score at 10 µM. actives 0.92% (n = 310,000). AID 463111. HEK293 M3R/inducible RGS4, carbachol calcium flux Fluo4; stronger effect = lower value;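 active = B-score of the integrated calcium signal more than 4 SD below the library mean, with starting fluorescence not abnormally high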;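 note: negative B-score means reduced calcium response which marks RGS4 activation or potentiation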
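System: HEK293 FlpIn-TREx cells, stable M3R, doxycycline-inducible RGS4. Timing: overnight RGS4 induction, 30 min dye load 37 °C, 20 min compound RT. Also added: carbachol, ECmax concentration. Measured by: Fluo4 fluorescence kinetic imaging of calcium. Evaluation: integrated calcium ratio converted to B score.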
MrgX1 antagonist: human MrgX1 receptor antagonism, primary screen; B-score at 10 µM; MRGX1-HEK293 calcium flux, Fluo-4, BAM8-22 antagonism; stronger effect = lower value; Q96LB2; AID 588676; actives 1.3% (n = 310,000);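 active = calcium-response B-score plate-corrected more than 3 library SD below zero, starting fluorescence within 5 deviations, no agonist response on first addition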;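 note: peak minus trough fluorescence over baseline after final BAM8-22 challenge near maximal dose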
MrgX1 ag: agonists of human MrgX1 receptor | Q96LB2 | MrgX1-HEK293 cells, Fluo-4 calcium fluorescence, agonist mode; stronger effect = higher value | B-score at 10 µM | actives 0.44% (n = 310,000) | AID 588627;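 active = calcium response B-score plate-corrected fluorescence ratio at least 3 library SD, with starting fluorescence B-score inside 5 SD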
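System: HEK293 cells stably expressing human MrgX1 receptor; Dosing: test compound in the initial addition of three; Schedule: overnight plating, then 30 min 37 °C plus 30 min room-temperature dye loading; Detection: kinetic calcium dye fluorescence, Fluo-4 NW; Controls: per-plate positive and negative controls for Z′ factor.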
RGS4 block: human RGS4 inhibition; HEK293 M3R/RGS4 inducible, Fluo-4 calcium flux; stronger effect = higher value; triggered by carbachol at its EC20; B-score at 10 µM; actives 0.45% (n = 310,000);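 active = B-score, a plate-corrected calcium signal, over three deviations above library mean, with baseline fluorescence within five deviations of library mean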;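 note: RGS4 expression induced by doxycycline in cells with stable M3 receptor; B-score is computed from the integrated fluorescence ratio over baseline after carbachol; higher B-score means a larger calcium signal and so more RGS4 inhibition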
Target sequence (P49798 whole entry, looked up): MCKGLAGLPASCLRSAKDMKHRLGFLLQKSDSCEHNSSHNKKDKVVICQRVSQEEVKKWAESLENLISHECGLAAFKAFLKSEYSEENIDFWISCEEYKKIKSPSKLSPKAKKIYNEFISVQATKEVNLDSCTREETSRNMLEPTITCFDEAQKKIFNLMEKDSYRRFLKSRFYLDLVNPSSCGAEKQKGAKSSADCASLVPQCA
MrgX1 PAM: human MrgX1 positive allosteric modulation, primary screen; B-score at 10 µM; AID 588675; MrgX1-HEK293, Fluo-4 calcium flux, FDSS; stronger effect = higher value; Q96LB2; actives 0.63% (n = 310,000);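 active = plate-corrected calcium response at least 3 library SD above typical, normal starting fluorescence, not activating the receptor alone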;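 note: compound read alongside a low EC10 to EC30 dose of BAM8-22 agonist; peak minus trough fluorescence over baseline measured at the second addition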
Each line names hits and unclear results; the compound was inactive in the other large screens. Rows were chosen to be rich in hits. Some 3.5% of all compounds tested hit in one or more screens of this group.

Cc1cc(C(=O)NNC(=O)c2cccs2)nn1C(C)(C)C	MrgX1 antagonist -7.2
CCCN(c1ccccc1F)S(=O)(=O)c1cc(-c2cc(C)no2)ccc1OC	none
Cc1c([N+](=O)[O-])cc(S(=O)(=O)Nc2ccc(-c3ccc(N4CCCC4)nn3)cc2)cc1[N+](=O)[O-]	none
CCc1noc(C)c1C(=O)N1CCCSC1=Nc1ccccc1Cl	none
CCCn1c(=O)c2[nH]c(-c3ccc(OCC(=O)Nc4ccc(C#N)cc4)cc3)nc2n(CCC)c1=O	none (no result: RGS4 pot, RGS4 block)
COc1ccc(C(=O)c2ccc(OC)c(OC)c2)cc1	MrgX1 antagonist -5
COc1ccc(C(=O)COC(=O)c2cc(S(=O)(=O)NCc3ccccc3)ccc2O)cc1	MrgX1 ag 26.5
CCNc1nc(NC(C)C)nc(NS(=O)(=O)c2ccc(C)cc2)n1	none
COC1=C/C(=C/c2c(N)n3nc(CC(=O)N4CCCC4)sc3nc2=O)C=CC1=O	MrgX1 antagonist -5.9
CCOC(=O)N1CCC(N2CCCC(CO)(Cc3cccc(OC)c3)C2)CC1 (stereo not drawn)	none
COc1ccc(Nc2nc(N3CCCC3)nc(N3CCOCC3)n2)cc1	none
CCCCn1c(N)c(N(CCOC)C(=O)c2ccc(S(=O)(=O)N3CCC(C)CC3)cc2)c(=O)[nH]c1=O	none
CCS(=O)(=O)C1=NN2C(=N)/C(=C\c3ccc(OC(=O)c4ccco4)c(Br)c3)C(=O)N=C2S1	MrgX1 ag 72.9
Cc1ccc(N=Cc2cc(Cl)cc(Cl)c2O)nc1	MrgX1 PAM 7.6
CCOc1ccc(C(C(=O)NC2CCCC2)N(Cc2ccccc2)C(=O)c2nsc(Cl)c2Cl)cc1 (stereo not drawn)	RGS4 pot -7.2
CN1C(=O)C(=O)/C(=C(/O)c2ccc(Br)cc2)C1c1ccc(F)cc1 (stereo not drawn)	none
CC12CCC(C/C1=N/OC(=O)c1cccc([N+](=O)[O-])c1)C2(C)C (stereo not drawn)	MrgX1 PAM 9.84
CCC(C)(C)NC(=O)C(c1ccco1)N(C(=O)Cn1nnc2ccccc21)c1ccc2c(c1)OCO2 (stereo not drawn)	MrgX1 PAM 8.89
CCOc1ccc(OCc2ccc(C(=O)N/N=C(\C)c3ccccn3)cc2)cc1	none
CN(C)CCCNC(=O)/C(=C/c1ccc(-c2ccc([N+](=O)[O-])cc2)o1)NC(=O)c1ccccc1	MrgX1 antagonist -5.7
Cc1cccc(OCC(=O)Nc2cccc(-c3nnc(-c4ccccc4)o3)c2)c1C	none
CN(C)CCCN(C(=O)c1ccc(S(=O)(=O)N(C)C)cc1)c1nc2cc3c(cc2s1)OCO3	none
CC(C)=CCOc1c2ccoc2cc2oc(=O)ccc12	MrgX1 antagonist -5.7
CCCCNc1nc(N(C)c2ccccc2)nc(-n2ccnc2)n1	none
CCCCN(CCCC)c1ccc(C(=O)c2ccccc2C(=O)O)c(O)c1	MrgX1 ag 42
Cc1ccc(-n2c(SCC(=O)N/N=C/c3c(C)nn(-c4ccccc4)c3C)nc3ccccc3c2=O)cc1	MrgX1 antagonist -6.4
CC(C)CNC(=O)c1cccc(NC(=O)CSc2ccccc2)c1	none
O=C(/C=C/c1cccc(Br)c1)c1ccc2c(c1)OCO2	MrgX1 PAM 8.3
CC(=O)c1ccc(NC(=O)Cn2nc(C)c([N+](=O)[O-])c2C)cc1	none
O=C(c1ccccc1)N1CN2CN(C(=O)c3ccccc3)CC([N+](=O)[O-])(C2)C1	none
COc1ccc(/C=C/C(=O)c2ccc(Cl)cc2)c(OC)c1	MrgX1 antagonist -4.9
CCCCN1C[C@H](O)[C@@H](O)[C@H](O)[C@H]1CO	none
O=C(C1CCN(S(=O)(=O)c2cccs2)CC1)N1CCc2ccccc2C1	none
COc1ccc(C(=O)Nc2cc(=O)n(C)c(=O)n2C)cc1OC	none
c1ccc2c(c1)CC(N1CCCCC1)c1ccccc1S2 (stereo not drawn)	none
CCCSc1nnc(CNS(=O)(=O)c2ccc(C)cc2)n1C	none
CCC(NC(=S)NCc1ccc(F)cc1)c1ccccc1 (stereo not drawn)	MrgX1 antagonist -5.7
CN(Cc1ccccc1)C1CCNCC1	none
O=C1S/C(=C/c2ccc(N3CCOCC3)o2)C(=O)N1Cc1c(F)cccc1Cl	MrgX1 PAM 9.4
Cc1ccc(C)c(OCCC(=O)N2CCN(S(=O)(=O)c3cc(C)ccc3C)CC2)c1	none
OCCN1C[C@H](O)[C@@H](O)[C@H](O)[C@H]1CO	MrgX1 antagonist -9.5
COc1ccccc1OCC(=O)N/N=C/c1c(O)ccc2ccccc12	RGS4 pot -7.6
O=C(N=C1SC2CS(=O)(=O)CC2N1Cc1ccc(Cl)cc1)C1CC1 (stereo not drawn)	none
CSc1nnc2c(n1)[nH]c1c(C)cccc12	MrgX1 antagonist -4.7
